Screens: PubChem, several laboratories
Hits are enriched below; roughly 1.8% of the tested compounds scored in any of these assays.
UBC9 SUMO inh: inhibitors of human SUMOylation (UBC9). P63279. HTRF SUMOylation assay, SAE1/SAE2 + UBC9, in vitro. inhibition, % at 35 µM. actives 0.36% (n = 290,000). AID 2006; in the data active means inhibition above about 50%, passing the limit was not always enough
Target sequence (P63279 whole entry, looked up): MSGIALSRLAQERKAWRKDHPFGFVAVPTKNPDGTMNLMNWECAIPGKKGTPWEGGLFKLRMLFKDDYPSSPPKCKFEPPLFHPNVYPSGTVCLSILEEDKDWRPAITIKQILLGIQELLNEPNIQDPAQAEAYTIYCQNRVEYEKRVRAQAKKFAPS
CSN inh: inhibitors of human CSN-mediated cullin deneddylation; Purified CSN, SCF-Nedd8-OG deneddylation, fluorescence polarization; inhibition, % at 12.5 µM; actives 0.38% (n = 360,000); AID 651999;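 active means pattern-corrected inhibition above about 35%, with an unprinted fluorescence ratio check between 0.5 and 1.5, limit read from the data, passing the limit was not always enough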;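 further: 0% = enzyme with substrate and 100% = substrate without enzyme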
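assay system = purified human Csn5 enzyme expressed in HEK293T cells | amount = 0.24 nM enzyme | buffer or medium = Tris/NaCl/DTT buffer, pH 7.5 | reagent = 10 nM SCFSkp2-Nedd8OG | compound = one concentration, 12.5 µM, 0.25% DMSO | times = 90 min reaction at room temperature | signal = FP | read-out basis = % inhibition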
Rpn11 inh: inhibitors of human proteasome Rpn11; calls only at 20 µM; O00487; actives 0.59% (n = 360,000); human 26S proteasome, Ub4-pepOG fluorescence polarization; 20S core pre-blocked with epoxomicin;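 active means inhibition at 20 µM, scaled to each plate's controls, above about 33%, limit read from the data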
Target sequence (O00487 whole entry, looked up): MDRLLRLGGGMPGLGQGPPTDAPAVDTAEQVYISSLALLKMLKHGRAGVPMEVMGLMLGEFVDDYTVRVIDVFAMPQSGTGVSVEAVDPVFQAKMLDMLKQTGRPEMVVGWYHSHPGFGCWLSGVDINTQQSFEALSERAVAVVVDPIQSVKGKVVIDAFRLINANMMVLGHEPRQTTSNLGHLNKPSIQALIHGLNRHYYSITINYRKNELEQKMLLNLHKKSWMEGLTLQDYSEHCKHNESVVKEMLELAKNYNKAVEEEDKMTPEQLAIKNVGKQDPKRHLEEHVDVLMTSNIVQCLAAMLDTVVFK
HNF4A DNA FP: change in binding of human HNF4 alpha to DNA | actives 0.3% (n = 360,000) | P41235 | activity change, % at 10 µM | HNF4a-FITC DNA binding, fluorescence polarization, 1 h | AID 1224865; in the data active means activity change above about 30%, passing the limit was not always enough
SENP1 FRET inh: blocks the human SENP1 SUMO protease catalytic domain. recombinant SENP1 catalytic domain, CyPet-SUMO1-YPet FRET cleavage. inhibition, % at 10 µM. Q9P0U3. actives 0.21% (n = 360,000);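 active means inhibition at least 30% at 10 µM, raw YFP signal under a set limit, fluorescence ratio 0.5 to 1.5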;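 further: 0% = enzyme with DMSO and 100% = no enzyme wells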
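Test system: human SENP1 catalytic domain; medium: Tris pH 8 buffer plus EDTA, NaCl, BME, BSA, NP40, catalase; incubation: 50 min reaction at room temperature; technique: FRET, CFP and YFP emission; controls: no-enzyme low control and enzyme-plus-DMSO high control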
TPT1 inh: blocks Candida albicans tRNA 2'-phosphotransferase; recombinant caTPT1, FP RNA substrate dephosphorylation; inhibition, % at 5 µM; actives 0.81% (n = 300,000);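 active means inhibition above the mean of all tested compounds plus 3 SD, set per screening campaign, cut at about 24% in these data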;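 further: plate controls were DMSO alone for no effect and ferristatin control at 100 nM for full effect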
CSN5 deneddyl: validation of inhibitors of human CSN-mediated cullin deneddylation | shares compounds with CSN inh | Csn5 deneddylation of SCF-Nedd8OG, fluorescence polarization, 90 min | inhibition, % at 16.6 µM | actives 62% (n = 540) | AID 720654; in the data active means inhibition above about 50%;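 further: 0% = DMSO with enzyme and 100% = no enzyme wells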
MMP2 cntr CSN: blocks human MMP-2 in a CSN deneddylation counter-screen; inhibition, % at 16.6 µM; shares compounds with CSN inh; actives 33% (n = 540); recombinant MMP-2, FRET substrate fluorescence, 60 min;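 active means corrected plate-normalized z-score of 5 or more, or -5 or less, or inhibition of 15% or more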;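 further: plate controls were DMSO wells with enzyme for no effect and buffer wells lacking MMP-2 for full effect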
Thrombin cntr: thrombin (bovine) inhibition, counter-screen for CSN hits; shares compounds with CSN inh; bovine thrombin cleavage of Ub4-pepOG, fluorescence polarization; inhibition, % at 16.6 µM; actives 49% (n = 540);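 active means inhibition at or above a set limit, with a fluorescence interference ratio between 0.5 and a set maximum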
Active calls of the source: *; i = inactive; nt = not tested or not shown; + = active, no number.

SMILES	UBC9 SUMO inh	CSN inh	Rpn11 inh	HNF4A DNA FP	SENP1 FRET inh	TPT1 inh	CSN5 deneddyl	MMP2 cntr CSN	Thrombin cntr
CCc1cc(=O)oc2cc(C)c(CN3CCCC3)c(O)c12	30	37*	i	-11	-1	2	89*	11	4
CCNS(=O)(=O)c1ccc(NC(=O)c2ccccc2)cc1	1	-3	i	-2	0	0	nt	nt	nt
Cc1ccc(CNc2ccc(O)cc2)cc1	33	38*	i	1	2	nt	87*	0	-30
O=C(COC(=O)c1cc(-c2ccco2)nc2ccccc12)NCc1ccccc1	30	6	i	-2	-17	0	nt	nt	nt
O=C(CSc1n[nH]c(=O)[nH]c1=O)Nc1ccc2c(c1)C(=O)c1ccccc1C2=O	88*	48*	i	-68	-4	-8	nt	69*	-9
NC1=CC(=O)c2cccc3cccc1c23	13	nt	nt	nt	nt	-43	nt	nt	nt
N#Cc1c(N2CCCC(O)C2)nc(N)c2c(N)nc3c(c12)CC(=O)N3C12CC3CC(CC(C3)C1)C2 (stereo not given)	99*	52*	i	28	-20	7	93*	4	-43
Cc1cccc(C)c1NC(=O)CN1CCN(C(=O)CNC(=O)Cc2cccc3ccccc23)CC1	nt	7	i	0	-1	nt	nt	nt	nt
COc1ccccc1-c1cc(C(=O)N/N=C/c2ccc(C)s2)c2ccccc2n1	12	1	i	-4	1	0	nt	nt	nt
NC(=O)C1(NC(=O)[C@@H]2CC3(CC(c4cccc(NC(=O)[C@@H]5CCC(=O)N5)c4)=NO3)CN2C(=O)Cc2ccc(C(F)(F)F)cc2)CC1 (stereo not given in full)	2	1	i	-5	3	-4	nt	nt	nt
CN(C)c1ccc(/C=C/c2cc[n+](C)cc2)cc1	-2	51*	nt	68*	93	11	55*	-34*	58*
C[n+]1cccc2c(Br)ccc([O-])c21	100	45*	i	-1	8	-4	103*	4	-10
Cc1ccc(S(=O)(=O)NC(=O)c2cccc(N(C)C)c2)cc1	nt	2	i	-1	2	nt	nt	nt	nt
Cc1ccc(-n2cccc2/C=C2\C(=N)N3N=C(c4ccco4)SC3=NC2=O)cc1	64*	61*	nt	-4	-11	10	16	19*	-5
Cc1ccc(-c2nn3c(C)nnc3s2)cc1NC(=O)c1ccc(-c2ccc(Cl)cc2Cl)o1	44	124*	+	104*	-10	9	112*	1	4
Cc1ccc(-c2csc(NC(=O)/C=C/c3ccco3)c2C(=O)O)cc1	0	42*	i	-3	-26	1	67*	8	0
O=C(NN1C(=O)/C(=C/c2cccc(O)c2)SC1=S)c1ccccc1O	-4	-5	i	3	2	1	nt	nt	nt
CCCCNC1=CC(=O)C(=O)c2ccccc21	91*	48*	i	-3	1	-2	87*	4	0
CC12CCC(C(=O)O)(c3nc(C#N)c(C#N)nc31)C2(C)C (stereo not given)	1	6	i	1	-1	-6	nt	nt	nt
COc1cc(C)c(NC(=O)C(=S)NCCc2ccccc2)cc1C	-13	-1	i	2	0	-1	nt	nt	nt
O=c1[nH]c(Nc2ccc(F)cc2)cc2ccccc12	nt	35*	i	1	-45	21	73*	9	-34
Cc1ccc(NC(=O)c2cccc(S(=O)(=O)N3CCc4ccccc4C3)c2)nc1	nt	-1	i	-1	0	-3	nt	nt	nt
O=C1NC(=Nc2ccc(O)cc2)S/C1=C\C=C\c1ccco1	nt	48*	i	-1	-2	6	92*	7	-10
O=[N+]([O-])c1ccc(/C=C/C2=NN(c3ccccc3)C(c3ccco3)C2)o1 (stereo not given)	36	62*	nt	26	-33	nt	42	-3	21*
Cc1cc(-c2csc(NC(=O)c3ccc(=O)[nH]c3)n2)c(C)n1Cc1ccco1	93*	40*	i	-53	-6	8	98*	8	-1
SMILES	UBC9 SUMO inh	CSN inh	Rpn11 inh	HNF4A DNA FP	SENP1 FRET inh	TPT1 inh	CSN5 deneddyl	MMP2 cntr CSN	Thrombin cntr
Cn1nc(-c2ccccn2)nc2c(=O)n(C)c(=O)nc1-2	102*	57*	i	153*	33*	-5	28	-4	-27
COc1cccc(/C=N/NC(=O)CSc2ccccc2C)c1O	-33	100*	i	-2	-2	0	112*	10	1
CC(=O)Nc1ccc(N=Cc2c(O)c3ccccc3oc2=O)cc1	2	6	i	5	-21	nt	nt	nt	nt
CN(C)c1ccc2cc(S(=O)(=O)O)cc(O)c2c1	nt	35*	i	-18	-9	nt	75*	4	1
CCOC(=O)c1c(NC(=O)C(C)N2CCN(S(=O)(=O)c3cccs3)CC2)sc2c1CCC(C)C2 (stereo not given)	-4	-4	i	-2	1	-1	nt	nt	nt
CCCC(C(=O)NNC(=O)c1ccncc1)c1ccccc1 (stereo not given)	nt	1	i	-4	0	nt	nt	nt	nt
COc1cc(-c2nnc(SCc3cc(=O)oc4cc(O)c(O)cc34)o2)cc(OC)c1OC	41	47*	i	-49	-35	9	nt	32*	34*
O=C(O)c1ccc(-n2cccc2/C=C2/NC(=O)N(c3ccccc3)C2=O)cc1	28	36*	i	-64	-21	-1	71*	20*	-21
COc1ccc(CCN(Cc2cccs2)S(=O)(=O)c2ccc(-n3cnnn3)c(OC)c2)cc1OC	20	1	i	1	1	-1	nt	nt	nt
O=C(N/N=C\C=C\c1ccco1)c1cc(-c2ccc3ccccc3c2)n[nH]1	51*	43*	i	-8	-15	5	96*	11	-9
COc1cc(/C=C2/C(=O)NN(c3ccc(Cl)c(Cl)c3)C2=O)cc([N+](=O)[O-])c1O	13	3	i	-2	6	13	nt	nt	nt
O=C(c1ccc(N2CCOCC2)nc1)N1CCCCC1	-33	3	i	-1	-1	0	nt	nt	nt
O=C(CCS(=O)(=O)Cc1ccccc1)Nc1nnc(C(F)(F)F)s1	14	-1	i	1	-2	0	nt	nt	nt
